Test results reported in ChEMBL document CHEMBL4390640, “Design of N-Benzoxaborole Benzofuran GSK8175-Optimization of Human Pharmacokinetics Inspired by Metabolites of a Failed Clinical HCV Inhibitor” (J Med Chem, 2019).

Columns and labels:
[1] = Half life in rat at 1 mg/kg, iv by LC-MS/MS analysis; type: ADME, organism-based; settings: in vivo
Hepatitis C virus = experiment: Antiviral activity against HCV genotype1 infected in human assessed as reduction in plasma viral RNA level at 420 mg, po administered as single dose; type: functional, Hepacivirus hominis, genotype 1
Cytochrome P450 3A4 [2] = target: T1, Cytochrome P450 3A4 (Homo sapiens, UniProt P08684); experiment: Inhibition of CYP3A4 in human liver microsomes using nifedipine as substrate preincubated for 7 mins followed by NADPH addition and measured by LC-MS/MS analysis; type: ADME
T1 sequence (P08684 whole entry): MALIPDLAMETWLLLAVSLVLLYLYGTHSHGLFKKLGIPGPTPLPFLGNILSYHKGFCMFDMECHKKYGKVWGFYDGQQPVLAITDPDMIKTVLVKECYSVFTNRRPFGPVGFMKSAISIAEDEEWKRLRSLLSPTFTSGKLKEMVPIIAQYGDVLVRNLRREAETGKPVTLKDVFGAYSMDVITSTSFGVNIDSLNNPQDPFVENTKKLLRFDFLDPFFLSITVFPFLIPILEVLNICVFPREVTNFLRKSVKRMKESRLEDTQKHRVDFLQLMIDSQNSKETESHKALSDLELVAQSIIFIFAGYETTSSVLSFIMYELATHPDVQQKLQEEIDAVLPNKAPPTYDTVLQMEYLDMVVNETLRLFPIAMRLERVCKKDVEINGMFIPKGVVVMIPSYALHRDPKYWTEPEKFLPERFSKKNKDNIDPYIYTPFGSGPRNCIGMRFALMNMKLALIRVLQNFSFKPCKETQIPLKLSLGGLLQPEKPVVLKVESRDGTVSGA

[3] = Half life in human assessed as 5-cyclopropyl-2-(4-fluorophenyl)-N-methyl-6-(methylsulfonamido)benzofuran-3-carboxamide level; type: ADME
[4] = Volume of distribution at steady state in rat at 1 mg/kg, iv by LC-MS/MS analysis; type: ADME, organism-based; settings: in vivo, read-out: Vdss
[5] = Plasma clearance in CD1 mouse at 1 mg/kg, iv by LC-MS/MS analysis relative to hepatic blood flow; type: ADME, organism-based; settings: in vivo
Outline: (§1)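 Clearance expressed as a percentage of liver blood flow: compound blood or plasma clearance after i.v. dosing divided by the hepatic blood flow of that species.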

Cytochrome P450 2C9 = Cytochrome P450 2C9 (Homo sapiens, UniProt P11712); experiment: Inhibition of CYP2C9 in human liver microsomes using diclofenac as substrate preincubated for 10 mins followed by NADPH addition and measured by LC-MS/MS analysis; type: ADME
Chain of Cytochrome P450 2C9 (P11712 whole entry): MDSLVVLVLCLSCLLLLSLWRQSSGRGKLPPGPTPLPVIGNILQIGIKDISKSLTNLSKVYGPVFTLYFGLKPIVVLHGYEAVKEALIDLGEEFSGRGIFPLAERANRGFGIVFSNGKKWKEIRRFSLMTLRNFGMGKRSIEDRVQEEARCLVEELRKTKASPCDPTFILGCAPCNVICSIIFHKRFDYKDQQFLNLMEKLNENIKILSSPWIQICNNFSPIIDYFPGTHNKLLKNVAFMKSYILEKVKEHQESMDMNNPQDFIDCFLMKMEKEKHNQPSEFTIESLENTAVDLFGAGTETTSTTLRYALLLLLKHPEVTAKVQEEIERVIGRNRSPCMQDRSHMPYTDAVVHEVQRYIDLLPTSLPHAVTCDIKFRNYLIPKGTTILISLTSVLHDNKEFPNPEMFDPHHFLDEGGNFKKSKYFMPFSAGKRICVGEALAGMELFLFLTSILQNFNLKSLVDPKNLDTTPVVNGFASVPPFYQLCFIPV

Cytochrome P450 3A4 [6] = target: T1, Cytochrome P450 3A4; experiment: Inhibition of CYP3A4 in human liver microsomes using atorvastatin as substrate preincubated for 7 mins followed by NADPH addition and measured by LC-MS/MS analysis; type: ADME
[7] = Blood clearance in Beagle dog at 1 mg/kg, iv by LC-MS/MS analysis relative to hepatic blood flow; type: ADME, organism-based, Canis lupus familiaris; settings: in vivo; outline: as §1
Cytochrome P450 3A4 [8] = target: T1, Cytochrome P450 3A4; experiment: Inhibition of CYP3A4 in human liver microsomes using midazolam as substrate preincubated for 7 mins followed by NADPH addition and measured by LC-MS/MS analysis; type: ADME
[9] = Blood clearance in rat at 1 mg/kg, iv by LC-MS/MS analysis relative to hepatic blood flow; type: ADME, organism-based; settings: in vivo; outline: as §1
[10] = Blood clearance in Beagle dog at 1 mg/kg, iv by LC-MS/MS analysis; type: ADME, organism-based, Canis lupus familiaris; settings: whole blood
Outline: (§2)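 Rat and dog received a single i.v. dose of 1 mg/kg in DMSO/20% hydroxypropyl-β-cyclodextrin (10/90), pH adjusted. Clearance was taken from blood or plasma concentration–time profiles.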

[11] = Plasma clearance in cynomolgus monkey at 1 mg/kg, iv by LC-MS/MS analysis relative to hepatic blood flow; type: ADME, organism-based, Macaca fascicularis; settings: in vivo; outline: as §1
Cytochrome P450 2C19 = Cytochrome P450 2C19 (Homo sapiens, UniProt P33261); experiment: Inhibition of CYP2C19 in human liver microsomes using mephenytoin as substrate preincubated for 10 mins followed by NADPH addition and measured by LC-MS/MS analysis; type: ADME
Chain of Cytochrome P450 2C19 (P33261 whole entry): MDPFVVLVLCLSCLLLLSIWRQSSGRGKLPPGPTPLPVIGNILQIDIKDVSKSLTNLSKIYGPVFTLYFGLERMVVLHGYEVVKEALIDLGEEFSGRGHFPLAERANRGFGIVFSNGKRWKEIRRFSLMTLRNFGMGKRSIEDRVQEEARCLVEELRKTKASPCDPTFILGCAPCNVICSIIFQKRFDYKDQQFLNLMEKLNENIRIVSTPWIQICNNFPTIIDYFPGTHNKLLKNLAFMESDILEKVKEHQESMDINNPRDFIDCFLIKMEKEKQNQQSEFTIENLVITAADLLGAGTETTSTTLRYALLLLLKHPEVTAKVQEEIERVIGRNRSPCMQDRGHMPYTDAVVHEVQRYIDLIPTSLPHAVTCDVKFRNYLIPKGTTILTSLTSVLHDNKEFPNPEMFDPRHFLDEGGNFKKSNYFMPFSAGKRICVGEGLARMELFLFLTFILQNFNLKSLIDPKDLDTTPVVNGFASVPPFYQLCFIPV

[12] = Blood clearance in rat at 1 mg/kg, iv by LC-MS/MS analysis; type: ADME, organism-based; settings: whole blood; outline: as §2
[13] = Half life in human hepatocytes at 0.5 uM by LC-MS/MS analysis; type: ADME, cell-based, Hepatocyte
Outline: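 Cryopreserved human hepatocytes were incubated with compound for up to 2 h, and metabolic turnover was followed to estimate half-life.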

[14] = AUC in rat at 5 mg/kg, po by LC-MS/MS analysis; type: ADME, organism-based; settings: in vivo
[15] = Clearance in rat at 1 mg/kg, iv by LC-MS/MS analysis; type: ADME, organism-based; settings: in vivo
[16] = Plasma clearance in cynomolgus monkey at 1 mg/kg, iv by LC-MS/MS analysis; type: ADME, organism-based, Macaca fascicularis
[17] = Oral bioavailability in rat at 5 mg/kg by LC-MS/MS analysis; type: ADME, organism-based; settings: in vivo
Cytochrome P450 1A2 = target: T2, Cytochrome P450 1A2 (Homo sapiens, UniProt P05177); experiment: Inhibition of CYP1A2 in human liver microsomes at 0.033 to 33 uM using phenacetin as substrate preincubated for 10 mins followed by NADPH addition and measured by LC-MS/MS analysis; type: ADME
T2 sequence (P05177 whole entry): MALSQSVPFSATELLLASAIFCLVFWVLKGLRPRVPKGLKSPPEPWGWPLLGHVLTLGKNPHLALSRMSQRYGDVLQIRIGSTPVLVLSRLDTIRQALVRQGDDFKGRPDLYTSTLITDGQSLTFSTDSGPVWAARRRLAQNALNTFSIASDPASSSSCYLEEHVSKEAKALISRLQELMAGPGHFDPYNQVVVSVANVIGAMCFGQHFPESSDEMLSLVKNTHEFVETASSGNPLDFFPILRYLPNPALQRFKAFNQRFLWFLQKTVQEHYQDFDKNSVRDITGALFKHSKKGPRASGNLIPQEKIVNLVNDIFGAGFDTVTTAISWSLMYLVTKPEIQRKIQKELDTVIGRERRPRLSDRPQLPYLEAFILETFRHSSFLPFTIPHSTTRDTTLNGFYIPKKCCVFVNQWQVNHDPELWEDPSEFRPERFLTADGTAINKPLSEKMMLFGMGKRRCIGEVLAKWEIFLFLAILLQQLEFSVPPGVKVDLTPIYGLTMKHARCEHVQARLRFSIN

Cytochrome P450 2D6 = Cytochrome P450 2D6 (Homo sapiens, UniProt P10635); experiment: Inhibition of CYP2D6 in human liver microsomes at 0.033 to 33 uM using bufuralol as substrate preincubated for 10 mins followed by NADPH addition and measured by LC-MS/MS analysis; type: ADME
Chain of Cytochrome P450 2D6 (P10635 whole entry): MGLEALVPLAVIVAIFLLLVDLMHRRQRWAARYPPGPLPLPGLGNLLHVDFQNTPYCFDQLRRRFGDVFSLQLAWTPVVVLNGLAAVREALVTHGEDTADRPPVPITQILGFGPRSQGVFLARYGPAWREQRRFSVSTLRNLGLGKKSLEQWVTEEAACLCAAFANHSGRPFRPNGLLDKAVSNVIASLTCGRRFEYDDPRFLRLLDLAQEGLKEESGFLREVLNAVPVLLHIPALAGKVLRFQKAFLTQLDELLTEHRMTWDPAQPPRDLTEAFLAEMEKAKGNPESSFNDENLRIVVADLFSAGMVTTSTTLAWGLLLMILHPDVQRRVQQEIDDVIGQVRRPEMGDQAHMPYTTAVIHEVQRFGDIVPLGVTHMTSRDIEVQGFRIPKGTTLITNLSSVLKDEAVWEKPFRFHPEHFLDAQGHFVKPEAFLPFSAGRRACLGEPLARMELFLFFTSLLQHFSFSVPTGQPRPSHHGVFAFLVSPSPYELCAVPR

[18] = Blood clearance in cynomolgus monkey at 1 mg/kg, iv by LC-MS/MS analysis relative to hepatic blood flow; type: ADME, organism-based, Macaca fascicularis; settings: in vivo; outline: as §1
[19] = target: Voltage-gated inwardly rectifying potassium channel KCNH2 (Homo sapiens, UniProt Q12809); experiment: Inhibition of human ERG by patch clamp electrophysiology method
Chain of Voltage-gated inwardly rectifying potassium channel KCNH2 (Q12809 whole entry): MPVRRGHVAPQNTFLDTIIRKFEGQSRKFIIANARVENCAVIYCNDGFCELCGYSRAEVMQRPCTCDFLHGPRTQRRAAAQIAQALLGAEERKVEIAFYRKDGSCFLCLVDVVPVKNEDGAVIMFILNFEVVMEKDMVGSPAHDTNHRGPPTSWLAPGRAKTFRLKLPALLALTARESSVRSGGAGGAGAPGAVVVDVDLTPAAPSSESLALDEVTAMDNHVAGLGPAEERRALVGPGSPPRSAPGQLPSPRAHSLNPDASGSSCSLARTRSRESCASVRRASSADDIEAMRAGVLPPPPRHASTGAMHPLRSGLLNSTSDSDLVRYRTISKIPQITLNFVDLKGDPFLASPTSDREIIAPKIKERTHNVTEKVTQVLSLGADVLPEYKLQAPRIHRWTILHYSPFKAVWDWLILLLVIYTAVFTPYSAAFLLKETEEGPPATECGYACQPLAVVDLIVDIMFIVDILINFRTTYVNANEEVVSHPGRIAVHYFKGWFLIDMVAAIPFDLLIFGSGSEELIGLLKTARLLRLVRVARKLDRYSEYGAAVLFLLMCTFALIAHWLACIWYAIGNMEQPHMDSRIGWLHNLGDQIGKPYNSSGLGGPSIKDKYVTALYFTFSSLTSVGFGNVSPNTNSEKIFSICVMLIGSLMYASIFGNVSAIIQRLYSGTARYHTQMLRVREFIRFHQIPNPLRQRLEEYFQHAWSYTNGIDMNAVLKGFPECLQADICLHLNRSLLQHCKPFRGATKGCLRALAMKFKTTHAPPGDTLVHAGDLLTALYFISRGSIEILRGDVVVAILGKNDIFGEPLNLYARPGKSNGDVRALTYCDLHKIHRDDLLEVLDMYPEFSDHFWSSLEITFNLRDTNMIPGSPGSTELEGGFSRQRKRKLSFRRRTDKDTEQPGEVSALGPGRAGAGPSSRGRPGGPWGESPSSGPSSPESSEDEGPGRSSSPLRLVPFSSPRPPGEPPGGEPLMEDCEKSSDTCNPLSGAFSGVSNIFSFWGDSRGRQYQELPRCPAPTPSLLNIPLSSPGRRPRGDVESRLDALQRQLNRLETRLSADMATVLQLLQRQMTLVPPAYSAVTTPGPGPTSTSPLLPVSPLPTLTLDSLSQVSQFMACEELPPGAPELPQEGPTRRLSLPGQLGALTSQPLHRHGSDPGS
Outline: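 hERG activity was measured by patch-clamp electrophysiology as the reduction in channel current caused by the compound, giving an IC50.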

[20] = Blood clearance in CD1 mouse at 1 mg/kg, iv by LC-MS/MS analysis relative to hepatic blood flow; type: ADME, organism-based; settings: in vivo; outline: as §1
[21] = Blood clearance in CD1 mouse at 1 mg/kg, iv by LC-MS/MS analysis; type: ADME, organism-based; settings: whole blood
[22] = Half life in rat hepatocytes at 0.5 uM by LC-MS/MS analysis; type: ADME, cell-based, Hepatocyte

Compound	half-life [1] [h]	IC50 (Cytochrome P450 3A4 [2]) [µM]	Vd [4] [L/kg]	IC50 (Cytochrome P450 2C9) [µM]	IC50 (Cytochrome P450 3A4 [6]) [µM]	IC50 (Cytochrome P450 3A4 [8]) [µM]	IC50 (Cytochrome P450 2C19) [µM]	AUC [14] [µg·h/mL]	clearance [15] [L/h/kg]	bioavailability [17] [%]	also measured
CNC(=O)c1c(-c2ccc(F)cc2)oc2cc(N(Cc3ccc(B(O)O)c(F)c3)S(C)(=O)=O)c(C3CC3)cc12	1	28	1.4	4.9	7.1	> 33	18	0.7	1.74	23	Activity (Hepatitis C virus): 1.33 log10IU/ml; t1/2 [3]: 45 h; CL [5]: 1.1%; CL [7]: 19%; CL [9]: 37%; clearance [10]: 0.66 L/h/kg; CL [11]: 100%; clearance [12]: 1.74 L/h/kg; half-life at 0.5 µM [13]: 1 h; clearance [16]: 2.88 L/h/kg
CNC(=O)c1c(-c2ccc(F)cc2)oc2cc(-n3nccc3-c3ccc(B(O)O)c(F)c3)c(C3CC3)cc12	3.4	> 33	1.3	1.5	2	> 33	23	10	0.324	64	
CNC(=O)c1c(-c2ccc(F)cc2)oc2cc(-n3ncnc3-c3ccc(B(O)O)c(F)c3)c(C3CC3)cc12	2.6	> 33	0.9	2.7	8.9	> 33	1.2	7.6	0.27	40	
CNC(=O)c1c(-c2ccc(F)cc2)oc2cc(N(c3cc(Cl)c4c(c3)COB4O)S(C)(=O)=O)c(C3CC3)cc12	2.8	> 33	0.9	22	> 33	> 33	> 33	5.4			inhibition (INH) (Cytochrome P450 1A2): Active; CL [7]: 2.1%; inhibition (INH) (Cytochrome P450 2D6): Active; CL [9]: 8.9%; CL [18]: 13%; IC50 [19]: 16 µM; CL [20]: 0.6%; clearance [21]: 0.042 L/h/kg
CNC(=O)c1c(-c2ccc(F)cc2)oc2cc(N(c3ccc(B(O)O)c(Cl)c3)S(C)(=O)=O)c(C3CC3)cc12	3.7	8.1	1.1	2.6	4.2	> 33	7.4	4.8	0.306	27	IC50 [19]: 1.6 µM
CNC(=O)c1c(-c2ccc(F)cc2)oc2cc(N3C(=O)OC[C@@H]3c3ccc(B(O)O)c(F)c3)c(C3CC3)cc12	1.2		1.3					0.28	1.32	8	
CNC(=O)c1c(-c2ccc(F)cc2)oc2cc(N(C3CCc4c(B(O)O)cccc43)S(C)(=O)=O)c(C3CC3)cc12 (stereo not given)	1.1		3.5					0.04	4.14	4	half-life at 0.5 µM [22]: 0.75 h; t1/2 ([13]; 0.5 µM): < 0.25 h
CNC(=O)c1c(-c2ccc(F)cc2)oc2cc(N(Cc3ccc(B(O)O)cc3C(F)(F)F)S(C)(=O)=O)c(C3CC3)cc12									0.21		
